According to ChEMBL document CHEMBL4330152, “α-Carbonic anhydrases are strongly activated by spinaceamine derivatives” (Bioorg Med Chem, 2019):

Experiments:
[1] = target: Carbonic anhydrase 1 (Homo sapiens) (UniProt P00915); experiment: Activation of human CA-1 incubated for 15 mins prior to testing by stopped flow CO2 hydrase assay
In short: (§1)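 Stopped-flow CO2 hydration at 25 °C, 10 mM Hepes pH 7.5 with 0.1 M NaClO4, phenol red 0.2 mM read at 557 nm over 10 s. CO2 1.7–17 mM. Activators (0.1 mM stocks in water) diluted in buffer down to 1 nM and preincubated 15 min with enzyme. Initial rates from ≥6 traces of first 5–10% of reaction, uncatalysed rate subtracted. Activation constants from competitive steady-state equation.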

[2] = target: Carbonic anhydrase 2 (Homo sapiens) (UniProt P00918); experiment: Activation of human CA-2 incubated for 15 mins prior to testing by stopped flow CO2 hydrase assay; in short: as §1
[3] = target: Carbonic anhydrase 4 (Homo sapiens) (UniProt P22748); experiment: Activation of human CA-4 incubated for 15 mins prior to testing by stopped flow CO2 hydrase assay; in short: as §1
Sequence of Carbonic anhydrase 4 (Homo sapiens) (P22748 whole entry): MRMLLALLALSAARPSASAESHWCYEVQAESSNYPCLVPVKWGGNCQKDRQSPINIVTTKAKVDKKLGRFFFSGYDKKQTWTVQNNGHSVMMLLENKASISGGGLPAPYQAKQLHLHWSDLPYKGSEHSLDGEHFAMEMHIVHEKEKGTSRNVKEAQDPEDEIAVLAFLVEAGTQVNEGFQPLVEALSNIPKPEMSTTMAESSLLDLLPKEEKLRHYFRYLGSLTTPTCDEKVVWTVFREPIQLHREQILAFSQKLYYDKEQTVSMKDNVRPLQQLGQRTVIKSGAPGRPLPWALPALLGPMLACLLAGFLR

[4] = target: Carbonic anhydrase 7 (Homo sapiens) (UniProt P43166); experiment: Activation of human CA-7 incubated for 15 mins prior to testing by stopped flow CO2 hydrase assay

Sequence of Carbonic anhydrase 1 (Homo sapiens) (P00915 2-261 limits assumed): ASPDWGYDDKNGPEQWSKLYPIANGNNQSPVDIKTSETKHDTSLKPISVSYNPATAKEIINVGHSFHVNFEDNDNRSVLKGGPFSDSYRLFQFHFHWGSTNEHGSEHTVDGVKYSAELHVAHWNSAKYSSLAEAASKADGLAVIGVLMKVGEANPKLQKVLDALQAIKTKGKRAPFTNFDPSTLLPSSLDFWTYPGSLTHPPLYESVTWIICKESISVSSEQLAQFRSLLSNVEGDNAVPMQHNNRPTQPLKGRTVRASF

Compound | KA [1] [µM] | KA [2] [µM] | KA [3] [µM] | KA [4] [µM]
CN(C)c1ccc(C2NCCc3nc[nH]c32)cc1 (stereo not drawn) | 3.45 | 7.44 | 3.14 | 0.59
COc1ccc(C2NCCc3[nH]cnc32)cc1 (stereo not drawn) | 6.01 | 7.31 | 6.37 | 0.73
COc1ccc(C2NCCc3nc[nH]c32)cc1OC (stereo not drawn) | 3.76 | 0.71 | 6.17 | 0.26
Cc1ccc(C2NCCc3nc[nH]c32)cc1 (stereo not drawn) | 6.27 | 17.2 | 7.06 | 1.03
Fc1cc(F)c(F)c(C2NCCc3nc[nH]c32)c1F (stereo not drawn) | 9.92 | 0.6 | 0.52 | 0.11
COc1cc(C2NCCc3nc[nH]c32)cc(OC)c1OC (stereo not drawn) | 9.28 | 3.26 | 2.84 | 0.093
c1coc(C2NCCc3nc[nH]c32)c1 (stereo not drawn) | 21.5 | 5.12 | 2.4 | 0.095
Clc1ccc(C2NCCc3[nH]cnc32)cc1 (stereo not drawn) | 17.6 | 8.49 | 50.1 | 0.84
Brc1ccccc1C1NCCc2nc[nH]c21 (stereo not drawn) | 4.3 | 2.8 | 4.05 | 0.082
N#Cc1ccc(C2NCCc3nc[nH]c32)cc1 (stereo not drawn) | 4.89 | 7.25 | 5.8 | 4.26
Oc1ccccc1C1NCCc2nc[nH]c21 (stereo not drawn) | 2.52 | 1.62 | 3.59 | 0.11
c1ccc(C2NCCc3[nH]cnc32)cc1 (stereo not drawn) | 8.12 | 16.3 | 63.8 | 2.69
Oc1ccc(Br)cc1C1NCCc2nc[nH]c21 (stereo not drawn) | 4.9 | 1.03 | 10.9 | 0.12
Cc1ccc(Br)cc1C1NCCc2nc[nH]c21 (stereo not drawn) | 12.7 | 15.5 | 4.42 | 0.38
NCCc1c[nH]cn1 | – | – | 4.03 | 37.6
